Data as given in ChEMBL document CHEMBL1136410, “Design, synthesis, and biological evaluation of angiogenesis inhibitors: aromatic enone and dienone analogues of curcumin” (2003).

Tests used:
[1] = In vitro percent inhibition of […] murine endothelial cell proliferation garnered from C57BL/6 mice infected with ectotropic virus at 3 ug/mL; assay type: functional; conditions: Mus musculus
Procedure, shortened: (§1)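 SVR cells (C57BL/6 murine endothelial cells immortalized with SV40 large T and activated H-ras) plated at 10,000/well on gelatinized wells. Grown 24 h at 37 °C, 10% CO2, in 5% DMEM. Medium then replaced with fresh 5% DMEM containing 3 or 6 µg/mL compound (from 1 mg/mL DMSO stocks) for 72 h. Surviving trypsinized cells Coulter-counted; percent inhibition versus DMSO control.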

[2] = In vitro percent inhibition of […] murine endothelial cell proliferation garnered from C57BL/6 mice infected with ectotropic virus at 6 ug/mL; assay type: functional; conditions: Mus musculus; procedure, shortened: as §1

SMILES | inhibition at 3 µg/mL [1] | inhibition at 6 µg/mL [2]
O=C(/C=C/c1ccccn1)c1ccccc1 [WR-190433] | 89.1% | 96.9%
O=C(/C=C/c1c(Cl)cccc1Cl)c1ccccc1 | 92.9% | 97.5%
O=C(/C=C/c1c(Cl)cccc1Cl)/C=C/c1c(Cl)cccc1Cl | 87.1% | 90.4%
O=C1/C(=C/c2ccccc2)CCC/C1=C\c1ccccc1 [2,6-DIBENZYLIDENECYCLOHEXANONE] | 94.4% | 97.7%
O=C(/C=C/c1ccccc1)c1ccc2ccccc2c1 | 92.2% | 94.7%
Cc1ccc(C(=O)/C=C/c2c(Cl)cccc2Cl)cc1 | 98.2% | 98.1%
O=C1/C(=C/c2ccccn2)CCC/C1=C\c1ccccn1 | 92.9% | 96.7%
COc1cc(/C=C2\CCC/C(=C\c3ccc(O)c(OC)c3)C2=O)ccc1O [CYCLOVALONE] | 90.1% | 96%
O=C(/C=C/c1ccccc1)/C=C/c1ccccc1 | 96.6% | 97.7%
O=C(/C=C/c1ccccc1)c1ccccc1 [CHALCONE] | 92.8% | 94.4%
